For data set [1], the system named is Mus musculus. The data set is described as follows: Antipyretic activity against LPS-induced C57BL/6 mouse model of hyperthermia assessed as reduction in body temperature at 100 mg/kg, ip measured after 75 mins. The class given is functional, organism-based. In outline:
(§1)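 Male C57BL/6 mice carried telemetry and recovered ≥1 week before use, housed at 29 °C ambient (near-thermoneutral). LPS 100 μg kg⁻¹ i.p. or saline was given, then drug or Ringer's acetate vehicle i.p. 3 h later. Core temperature was recorded continuously and analysed at the nadir time point. n = 4–9 per group.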

In data set [2] the test system is Mus musculus. The data set is described as follows: Antipyretic activity against LPS-induced C57BL/6 mouse model of hyperthermia assessed as PGE2 level in diencephalon at 100 mg/kg, ip measured after 40 mins by LC-MS/MS analysis relative to control. The class given is functional. In outline: (§2)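 Male C57BL/6 mice got LPS (E. coli O111:B4, 100 μg kg⁻¹ i.p.) or saline, then 3 h later the drug i.p. in Ringer's acetate vehicle. Diencephalon was taken 40 min later and homogenized in Tris/EDTA/ascorbate with 10 μM MAFP and 100 μM ibuprofen. Prostanoids were quantified by negative-ion LC-MS/MS and expressed as % of LPS + vehicle. n = 6.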

Data set [3] concerns Mus musculus. The data set is described as follows: Antipyretic activity against LPS-induced C57BL/6 mouse model of hyperthermia assessed as PGF2alpha level in diencephalon at 100 mg/kg, ip measured after 40 mins by LC-MS/MS analysis relative to control. The class given is functional. Summed up: as §2
Data set [4] concerns Mus musculus. The data set is described as follows: Antipyretic activity against LPS-induced C57BL/6 mouse model of hyperthermia assessed as 6-keto-PGF1alpha level in diencephalon at 100 mg/kg, ip measured after 40 mins by LC-MS/MS analysis relative to control. The class given is functional. Summed up: as §2
The subject of data set [5] is Mus musculus. The data set is described as follows: Antipyretic activity against LPS-induced C57BL/6 mouse model of hyperthermia assessed as TXB2 level in diencephalon at 100 mg/kg, ip measured after 40 mins by LC-MS/MS analysis relative to control. The class given is functional. Summed up: as §2
Data set [6] is described as follows: Inhibition of prostanoid synthesis in FAAH+/+ mouse assessed as PGE2 level in diencephalon at 150 mg/kg, ip measured after 40 mins by LC-MS/MS analysis relative to control. The class given is functional. Also on record: scale not given: the % may be the effect or the level left. Summed up:
(§3)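 In a separate set, FAAH+/+ (n = 10–11) and FAAH-/- (n = 5) mice received LPS 100 μg kg⁻¹ i.p., then paracetamol 150 mg kg⁻¹ i.p. 3 h later. Diencephalic PGE2, PGF2α, 6-keto-PGF1α and TXB2 were measured by negative-ion LC-MS/MS and expressed as % of febrile vehicle-treated animals. Values below the detection limit were set to 1/4 of that limit.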

Data set [7] in a line: Inhibition of prostanoid synthesis in FAAH+/+ mouse assessed as PGF2alpha level in diencephalon at 150 mg/kg, ip measured after 40 mins by LC-MS/MS analysis relative to control. Also on record: scale not given: the % may be the effect or the level left. The class given is functional. Summed up:
as §3

A short description of data set [8]: Inhibition of prostanoid synthesis in FAAH+/+ mouse assessed as 6-keto-PGF1alpha level in diencephalon at 150 mg/kg, ip measured after 40 mins by LC-MS/MS analysis relative to control. The class given is functional. Further details: scale not given: the % may be the effect or the level left. In outline: as §3
The nature of data set [9]: Inhibition of prostanoid synthesis in FAAH+/+ mouse assessed as TXB2 level in diencephalon at 150 mg/kg, ip measured after 40 mins by LC-MS/MS analysis relative to control. The class given is functional. Further details: scale not given: the % may be the effect or the level left. Summed up: as §3
Data set [10] in a line: Inhibition of prostanoid synthesis in FAAH-/- mouse assessed as PGE2 level in diencephalon at 150 mg/kg, ip measured after 40 mins by LC-MS/MS analysis relative to control. Further details: scale not given: the % may be the effect or the level left. The class given is functional. Summed up:
as §3

Data set [11] is described as follows: Inhibition of prostanoid synthesis in FAAH-/- mouse assessed as PGF2alpha level in diencephalon at 150 mg/kg, ip measured after 40 mins by LC-MS/MS analysis relative to control. The class given is functional. Further details: scale not given: the % may be the effect or the level left. Summed up:
as §3

Data set [12] in a line: Inhibition of prostanoid synthesis in FAAH-/- mouse assessed as 6-keto-PGF1alpha level in diencephalon at 150 mg/kg, ip measured after 40 mins by LC-MS/MS analysis relative to control. Also on record: scale not given: the % may be the effect or the level left. The class given is functional. In outline:
as §3

Data set [13] is described as follows: Inhibition of prostanoid synthesis in FAAH-/- mouse assessed as TXB2 level in diencephalon at 150 mg/kg, ip measured after 40 mins by LC-MS/MS analysis relative to control. The class given is functional. Further details: scale not given: the % may be the effect or the level left. In outline:
as §3

Data set [14] in a line: Hepatotoxicity in C57BL/6 mouse assessed as change in ALT level at 300 mg/kg, ip measured after 12 hrs. To be noted: in vivo. The class given is toxicity, organism-based. Summed up:
(§4)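 Male C57BL/6 mice (8 weeks) were fasted 12–16 h, then given 300 mg kg⁻¹ i.p. in saline. At 12 h, blood was taken for serum ALT/AST (automated analyser). The left medial liver lobe was fixed in 4% formaldehyde, cryosectioned at 10 μm and stained with H&E. The ALT/AST ratio was tested against 1. Mean ± SEM, n = 6–7.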

A short description of data set [15]: Hepatotoxicity in C57BL/6 mouse assessed as centrilobular necrosis at 300 mg/kg, ip measured after 12 hrs by H and E staining based microscopic analysis. The conditions noted are these: in vivo. The class given is toxicity, organism-based. Summed up: as §4
Data set [16] deals with T1, Fatty-acid amide hydrolase 1 (Mus musculus, UniProt O08914).
T1 sequence (O08914 whole entry): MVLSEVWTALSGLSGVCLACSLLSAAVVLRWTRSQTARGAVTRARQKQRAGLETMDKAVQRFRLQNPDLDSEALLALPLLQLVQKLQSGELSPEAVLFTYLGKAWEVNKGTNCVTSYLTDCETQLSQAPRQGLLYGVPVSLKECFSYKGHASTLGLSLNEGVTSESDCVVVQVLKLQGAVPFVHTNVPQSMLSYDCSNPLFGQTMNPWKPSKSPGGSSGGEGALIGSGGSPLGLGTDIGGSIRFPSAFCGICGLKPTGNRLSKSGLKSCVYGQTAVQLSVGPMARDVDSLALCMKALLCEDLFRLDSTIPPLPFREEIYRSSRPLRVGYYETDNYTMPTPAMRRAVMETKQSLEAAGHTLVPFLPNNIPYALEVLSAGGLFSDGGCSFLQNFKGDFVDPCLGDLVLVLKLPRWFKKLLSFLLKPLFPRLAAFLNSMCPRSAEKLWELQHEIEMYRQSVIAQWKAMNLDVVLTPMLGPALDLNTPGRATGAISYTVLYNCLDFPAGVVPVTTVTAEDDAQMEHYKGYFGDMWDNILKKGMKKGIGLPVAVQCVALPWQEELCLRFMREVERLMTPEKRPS
The experiment in a line: Substrate activity at FAAH in FAAH+/+ mouse brain assessed as N-arachidonoyl conjugate level per g protein at 0.1 mM measured after 20 mins by LC-MS/MS analysis. To be noted: 100 µM. The class given is ADME, tissue-based. Summed up:
(§5)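 Brains from FAAH+/+ or FAAH-/- mice were homogenized in ice-cold 10 mM Tris with 1 mM EDTA and 0.3 mM ascorbic acid. Aliquots were incubated with 0.1 mM primary amine for 20 min at 37 °C with stirring. Reactions were stopped with cold acetone containing AM404-d4 internal standard, and conjugates were measured by LC-MS/MS. n = 5–7.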

Data set [17] in a line: Prodrug conversion in FAAH-/- mouse brain assessed as N-arachidonoyl conjugate level per g protein at 0.1 mM measured after 20 mins by LC-MS/MS analysis. The class given is ADME, tissue-based. The conditions noted are these: in vitro, 100 µM. Summed up:
as §5

Data set [18] can be described thus: Prodrug conversion in FAAH+/+ mouse brain assessed as N-arachidonoyl conjugate level per g protein at 100 mg/kg, ip measured after 20 mins by LC-MS/MS analysis. The class given is ADME, organism-based. Further details: unit: pmol/g protein. To be noted: in vivo. In outline: (§6)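 FAAH+/+ and FAAH-/- mice (both sexes) received the primary amine i.p. in saline (sometimes with 5% DMSO). Brains were collected 20 min later, frozen, and homogenized in Tris/EDTA/ascorbate with 10 μM MAFP. N-arachidonoyl conjugates were quantified by positive-ion LC-MS/MS and normalized to protein.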

Data set [19] is described as follows: Prodrug conversion in FAAH-/- mouse brain assessed as N-arachidonoyl conjugate level per g protein at 100 mg/kg, ip measured after 20 mins by LC-MS/MS analysis. The class given is ADME, organism-based. Further details: unit: pmol/g protein. To be noted: in vivo. Summed up: as §6
Data set [20] concerns Mus musculus. The data set is described as follows: Antipyretic activity against LPS-induced C57BL/6 mouse model of hyperthermia assessed as reduction in body temperature at 30 mg/kg, ip measured after 75 mins. The class given is functional, organism-based. In outline:
as §1

Data set [21] relates to Mus musculus. The data set is described as follows: Antipyretic activity against LPS-induced C57BL/6 mouse model of hyperthermia assessed as PGE2 level in diencephalon at 30 mg/kg, ip measured after 40 mins by LC-MS/MS analysis relative to control. The class given is functional. Summed up: as §2
Data set [22] has as its system Mus musculus. The data set is described as follows: Antipyretic activity against LPS-induced C57BL/6 mouse model of hyperthermia assessed as PGF2alpha level in diencephalon at 30 mg/kg, ip measured after 40 mins by LC-MS/MS analysis relative to control. The class given is functional. Summed up:
as §2

Data set [23] has as its system Mus musculus. The data set is described as follows: Antipyretic activity against LPS-induced C57BL/6 mouse model of hyperthermia assessed as 6-keto-PGF1alpha level in diencephalon at 30 mg/kg, ip measured after 40 mins by LC-MS/MS analysis relative to control. The class given is functional. In outline:
as §2

Data set [24] relates to Mus musculus. The data set is described as follows: Antipyretic activity against LPS-induced C57BL/6 mouse model of hyperthermia assessed as TXB2 level in diencephalon at 30 mg/kg, ip measured after 40 mins by LC-MS/MS analysis relative to control. The class given is functional. In outline: as §2
Data set [25] relates to Mus musculus. The data set is described as follows: Hepatotoxicity in C57BL/6 mouse assessed as change in ALT/AST ratio at 300 mg/kg, ip measured after 12 hrs. The class given is functional. In outline:
as §4

Active and inactive are the calls of the source. The calls are words filed in the database; no cut-off is given here.

For the compound `CC(=O)Nc1ccc(O)cc1` [ACETAMINOPHEN], in data set [1], the result was Active. Further, the Activity in data set [2] is 13%; in [3] it was 18%; in data set [4], 17%; in data set [5] it was 36%; in data set [6], 8%; in data set [7], 19%. For the same compound, the Activity in data set [8] is reported as 15%; in data set [9] it was 25%; in data set [10], 9%; in [11], 10%; in data set [12], 12%; in data set [13], 18%. Besides, the Activity result in [14] and in data set [15] was “Toxic” throughout.

For `Nc1ccc(O)cc1` [4-AMINOPHENOL], the Drug metabolism came out at 8.8 nmol/g in [16], 0.05 nmol/g in [17], 1002 pmol in data set [18] and 24 pmol in data set [19]. Moreover, the outcome in [20] was inactive. For the same compound, the Activity in [21] is recorded as 44%; in data set [22], 81%; in [23], 60%; in data set [24], 60%; in [14] it was “Non-Toxic”; in data set [15], “Non-Toxic”. Further, the Ratio in data set [25] is listed as greater than 1.

Source of the values: ChEMBL document CHEMBL4732106, “Paracetamol analogues conjugated by FAAH induce TRPV1-mediated antinociception without causing acute liver toxicity” (Eur J Med Chem, 2021).
